Data: ChEMBL document CHEMBL1123103, “Pyrimidinones. 1. 2-Amino-5-halo-6-aryl-4(3H)-pyrimidinones. Interferon-inducing antiviral agents” (1985)
The source made the active and inactive calls. The calls are words filed in the database; no cut-off is given here.

Legend:
Semliki Forest virus [1] = assay: Antiviral activity against Forest virus (SFV); assay type: functional
Summary of the method: (§1)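 ICR or CD-1 mice of both sexes got one drug dose by the route in the line (ip, po or sc). The drug was a suspension in 0.9% NaCl or in a CMC/polysorbate 80/benzyl alcohol/NaCl vehicle. […] Deaths were recorded daily for 6 days, 24 mice/group. ED50 is the minimal dose protecting 50% of mice, by probit analysis.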

Semliki Forest virus [2] = assay: Effective dose administered perorally againist Forest virus infected mice; assay type: functional; settings: po; summary of the method: as §1
[3] = system: Vesicular stomatitis virus; assay: Evaluation for serum interferon response from a single 800 mg/kg intraperitoneal administration in vesicular stomatitis virus on […] cells.; assay type: functional
Summary of the method: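 Mice got a single ip 800 mg/kg dose. Blood was drawn 3, 6, 8 and 12 h later from five mice per group and pooled. Interferon titer was measured by plaque reduction with vesicular stomatitis virus on L929 cells. Titer is the reciprocal serum dilution cutting plaques by 50% versus untreated cultures. Peak response within 24 h was banded: ≥2000, ~500-1000, ~50-500, ~10-50 U/mL.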

Human alphaherpesvirus 1 = assay: Intraperitoneal administration against herpes simplex virus type-1 (HSV-1) infected mice; assay type: functional
Summary of the method: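 ICR or CD-1 mice got drug ip in saline as the total daily dose (mg/kg/day). It was split into doses at -40, -28, -20, -3 and +3 h relative to ip inoculation with 5.6×10^4 pfu HSV-1. Mice were followed for 22 days, 15/group. Protection index = (control mortality − treated mortality)/control mortality; >0.25 counted active. Only the lowest protective dose is recorded.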

Semliki Forest virus [4] = assay: Effective dose administered subcutaneously againist Forest virus infected mice; assay type: functional; settings: sc; summary of the method: as §1
Semliki Forest virus [5] = assay: Effective dose administered intraperitoneally againist Forest virus infected mice; assay type: functional, organism-based
Summary of the method: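 Drug was suspended in 0.9% NaCl or in a carboxymethylcellulose/polysorbate 80/benzyl alcohol/NaCl vehicle. Deaths were recorded daily for 6 days, with 24 mice per group. The ED50 is the minimal dose protecting 50% of mice, calculated by probit analysis.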

| Compound | ED50 (Semliki Forest virus [1]) [mg/kg] | ED50 (Semliki Forest virus [2]) [mg/kg] | IFN [3] | Protection index (Human alphaherpesvirus 1) | ED50 (Semliki Forest virus [4]) [mg/kg] | ED50 (Semliki Forest virus [5]) |
| --- | --- | --- | --- | --- | --- | --- |
| Nc1nc(O)c(I)c(-c2cccc(C(F)(F)F)c2)n1 | 160 | > 400 | >=2000 ml | 0.36 | > 400 | – |
| Nc1nc(O)c(Br)c(-c2ccccn2)n1 | 75 | 310 | >=2000 ml | – | 65 | – |
| Nc1nc(O)c(I)c(-c2cccc([N+](=O)[O-])c2)n1 | 90 | > 400 | >=2000 ml | 0.6 | 155 | – |
| Nc1nc(O)c(Br)c(-c2ccccc2O)n1 | – | – | – | – | – | inactive |
| Nc1nc(O)c(Cl)c(-c2ccc(F)cc2)n1 | 300 | > 400 | – | 0.85 | 355 | – |
| Nc1nc(O)c(I)c(-c2ccccn2)n1 | 215 | 235 | >=2000 ml | – | > 400 | – |
| Nc1nc(O)c(I)c(-c2ccc(Cl)c(Cl)c2)n1 | 115 | > 400 | >=2000 ml | 0.36 | 240 | – |
| Nc1nc(O)c(Br)c(-c2ccco2)n1 | 295 | > 400 | 50 units/mL | 0.14 | > 400 | – |
| Nc1nc(O)c(Br)c(-c2cc(F)ccc2F)n1 | 165 | > 400 | >=2000 ml | 0 | – | – |
| Nc1nc(O)c(I)c(-c2cc(F)cc(F)c2)n1 | 230 | > 400 | >=2000 ml | 0 | – | – |
| Nc1nc(O)c(I)c(-c2ccccc2)n1 | 50 | > 400 | 50 units/mL | 0.86 | 25 | – |
| Nc1nc(O)c(Br)c(-c2cc(Br)c(O)c(Br)c2)n1 | – | – | – | – | – | inactive |
| COc1ccccc1-c1nc(N)nc(O)c1Cl | 20 | > 400 | 50 units/mL | 0.53 | – | – |
| Nc1nc(O)c(Cl)c(-c2ccccc2O)n1 | – | – | – | 0.61 | – | – |
| Nc1nc(O)c(Br)c(-c2cccc(O)c2)n1 | – | – | – | 0 | – | inactive |
| Nc1nc(O)c(Br)c(-c2ccoc2)n1 | > 400 | – | – | – | – | – |
| CCOc1cccc(-c2nc(N)nc(O)c2Cl)c1 | – | – | – | 0.13 | – | – |
| CCOc1cccc(-c2nc(N)nc(O)c2I)c1 | – | – | – | 0 | – | – |
| Nc1nc(O)c(Cl)c(-c2cc(Cl)ccc2Cl)n1 | 120 | 200 | >=2000 ml | 0.47 | 115 | – |
| Nc1nc(O)c(I)c(-c2ccc(C(=O)O)cc2)n1 | 380 | – | – | – | – | – |
| COc1cc(OC)cc(-c2nc(N)nc(O)c2Cl)c1 | 90 | – | – | – | – | – |
| Nc1nc(O)c(Br)c(-c2cnccn2)n1 | 65 | > 400 | – | – | 365 | – |
| Nc1nc(O)c(I)c(-c2cccnc2)n1 | 130 | > 400 | 50 units/mL | 0 | 175 | – |
| Nc1nc(O)c(Cl)c(-c2ccco2)n1 | 120 | – | – | – | – | – |

| Compound | ED50 (Semliki Forest virus [1]) [mg/kg] | ED50 (Semliki Forest virus [2]) [mg/kg] | IFN [3] | Protection index (Human alphaherpesvirus 1) | ED50 (Semliki Forest virus [4]) [mg/kg] | ED50 (Semliki Forest virus [5]) |
| --- | --- | --- | --- | --- | --- | --- |
| Nc1nc(O)c(Br)c(-c2cc(Cl)ccc2Cl)n1 | 180 | > 400 | >=2000 ml | – | > 400 | – |
| Nc1nc(O)c(Br)c(-c2cccnc2)n1 | 75 | > 400 | – | 0.45 | > 400 | – |
| Nc1nc(O)c(I)c(-c2cc(Cl)cc(Cl)c2)n1 | 140 | > 400 | 50 units/mL | 0.4 | 225 | – |
| Nc1nc(O)c(Br)c(-c2cc(F)cc(F)c2)n1 | 150 | – | 50 units/mL | 0 | – | – |
| COc1ccccc1-c1nc(N)nc(O)c1Br | 15 | > 400 | 50 units/mL | 0.92 | 100 | – |
| Nc1nc(O)c(I)c(-c2c(F)cccc2F)n1 | 285 | – | – | – | – | – |
| Nc1nc(O)c(Cl)c(-c2cccc3ccccc23)n1 | 80 | > 400 | – | 0.54 | > 400 | – |
| COc1cc(OC)cc(-c2nc(N)nc(O)c2Br)c1 | 15 | – | – | – | – | – |
| Nc1nc(=O)c(Br)c(-c2ccccc2)[nH]1 [BROPIRIMINE] | 100 | 100 | – | 0.6 | 50 | – |
| Nc1nc(O)c(I)c(-c2ccc(OCc3ccccc3)cc2)n1 | > 400 | – | – | – | – | – |
| Nc1nc(O)c(Br)c(-c2c(F)cc(F)cc2F)n1 | – | – | – | 0 | – | inactive |
| Nc1nc(O)c(Br)c(-c2cccc([N+](=O)[O-])c2)n1 | 140 | > 400 | – | 0.53 | > 400 | – |
| Nc1cccc(-c2nc(N)nc(O)c2Br)c1 | – | – | – | – | – | inactive |
| Nc1nc(O)c(I)c(-c2c(F)cc(F)cc2F)n1 | – | – | – | 0 | – | inactive |
| Nc1nc(O)c(Br)c(-c2ccccc2Cl)n1 | 285 | – | – | – | – | – |
| Cc1ccccc1-c1nc(N)nc(O)c1Br | 60 | > 400 | – | 0.2 | > 400 | – |
| Nc1nc(O)c(I)c(-c2cc(F)ccc2F)n1 | 95 | > 400 | >=2000 ml | 0 | – | – |
| COc1cccc(-c2nc(N)nc(O)c2Br)c1OC | – | – | – | – | – | inactive |
| COc1ccccc1-c1nc(N)nc(O)c1I | 25 | > 400 | 50 units/mL | 0.69 | 120 | – |
| Nc1nc(O)c(Br)c(-c2c(F)ccc(F)c2F)n1 | – | – | – | 0 | – | inactive |
| CCOc1cccc(-c2nc(N)nc(O)c2Br)c1 | – | – | – | 0.4 | – | – |
| COc1cc(OC)cc(-c2nc(N)nc(O)c2I)c1 | 55 | – | – | – | – | – |
| Nc1nc(O)c(Cl)c(-c2ccc(OCc3ccccc3)cc2)n1 | – | – | – | – | – | inactive |
| CCOCCOc1cccc(-c2nc(N)nc(O)c2Br)c1 | – | – | – | 0.55 | – | – |

| Compound | ED50 (Semliki Forest virus [1]) [mg/kg] | ED50 (Semliki Forest virus [2]) [mg/kg] | IFN [3] | Protection index (Human alphaherpesvirus 1) | ED50 (Semliki Forest virus [4]) [mg/kg] | ED50 (Semliki Forest virus [5]) |
| --- | --- | --- | --- | --- | --- | --- |
| Nc1nc(O)c(Br)c(-c2cccc(Cl)c2)n1 | 30 | > 400 | >=2000 ml | 0.78 | 300 | – |
| Nc1nc(O)c(I)c(-c2cccc(I)c2)n1 | 125 | – | 50 units/mL | 0.53 | – | – |
| Nc1nc(O)c(Br)c(-c2ccc(OCc3ccccc3)cc2)n1 | – | – | – | – | – | inactive |
| Nc1nc(O)c(Cl)c(-c2cccc(Cl)c2)n1 | 135 | > 400 | 50 units/mL | 0.86 | > 400 | – |
| Cc1ccccc1-c1nc(N)nc(O)c1I | 175 | > 400 | – | 0.13 | 205 | – |
| Nc1nc(O)c(I)c(-c2cc(Cl)ccc2Cl)n1 | 305 | 75 | >=2000 ml | 0 | 115 | – |
| Nc1nc(O)c(Br)c(-c2cccc(I)c2)n1 | 355 | 170 | – | – | > 400 | – |
| Nc1nc(O)c(Cl)c(-c2cccc([N+](=O)[O-])c2)n1 | 140 | > 400 | 50 units/mL | 0.92 | 380 | – |
| Nc1nc(O)c(Cl)c(-c2cccc(O)c2)n1 | – | – | – | 0.5 | – | – |
| Nc1nc(O)c(I)c(-c2ccccc2Cl)n1 | 90 | – | – | 0.13 | – | – |
| COc1cccc(-c2nc(N)nc(O)c2Cl)c1OC | – | – | – | – | – | inactive |
| Nc1nc(O)c(I)c(-c2ccc(F)cc2)n1 | 245 | 260 | >=2000 ml | 0.29 | 250 | – |
| Nc1nc(O)c(Br)c(-c2cccc(F)c2F)n1 | 115 | 330 | >=2000 ml | 0.54 | – | – |
| Nc1nc(O)c(Cl)c(-c2ccccc2Cl)n1 | 300 | – | 50 units/mL | – | – | – |
| CCOCCOc1cccc(-c2nc(N)nc(O)c2I)c1 | – | – | – | 0.21 | – | – |
| COc1cccc(-c2nc(N)nc(O)c2I)c1OC | – | – | – | – | – | inactive |
| Nc1nc(O)c(Cl)c(-c2cccc(I)c2)n1 | – | – | – | – | – | inactive |
| Nc1nc(O)c(Cl)c(-c2ccccc2)n1 | 100 | 90 | >=2000 ml | 0.62 | 105 | – |
| Nc1nc(O)c(I)c(-c2ccncc2)n1 | 365 | > 400 | – | – | > 400 | – |
| Nc1nc(O)c(I)c(-c2cccc(F)c2F)n1 | > 400 | 365 | >=2000 ml | 0.34 | – | – |
| Nc1nc(O)c(Br)c(-c2ccc(Cl)c(Cl)c2)n1 | 215 | > 400 | – | 0.29 | > 400 | – |
| Nc1nc(O)c(Cl)c(-c2cc(F)cc(F)c2)n1 | 185 | > 400 | 50 units/mL | 0.5 | – | – |
| Nc1nc(O)c(Cl)c(-c2ccc(Cl)c(Cl)c2)n1 | 225 | > 400 | – | 0 | > 400 | – |
